Bioassay records: PubChem, Broad Institute
rRNA inh HTS: inhibits bacterial ribosomal RNA function over humanized ribosomes | E. coli WT GFP vs humanized-ribosome RFP mutants, fluorescence, 24 h; stronger effect = lower value; DMSO median 0, no signal -100 | GFP signal change (wild-type ribosome), % (concentration not given with the values) | 350,000 tested, 1.6% active;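 active means significant combined selectivity score with lowered wild-type GFP, culture density cut under 30%, mutant RFP and density less affected; inactive means any of these conditions unmet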
Cneo AK release: Cryptococcus neoformans lysis via adenylate kinase release; C. neoformans lysis, adenylate kinase release luminescence, 4 h; normalised: neutral wells 0, clomiphene wells 100; lysis activity, % at 15 µM; 360,000 tested, 0.2% active;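 active means mean lysis activity across replicates of at least 80%, whatever share of replicates individually reach that level; inactive means mean lysis activity below 80%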
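Material: C. neoformans cells | Amount: Yeast cell density of 5 × 10^6 cells/mL | Medium: Fresh YPD growth medium | Dosing: Single dose | Times: Static 4 h at 37 °C with compound, 1 h detection | Detection: AK luminescence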
CFTR F508del cor: correctors of CFTR F508del function in bronchial epithelial cells | CFBE cells, YFP halide quenching; stimulated with forskolin plus potentiator P3; % fluorescence drop versus neutral controls | activity (quench increase), % at 7.58 µM | 350,000 tested, 0.36% active;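 active means mean added fluorescence quench of at least 8% versus neutral control, with both replicates also reaching 8%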;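 further: cells transiently co-express mutant CFTR-F508del with the halide-sensitive YFP; corrector assay measuring rescue of mutant channel to the surface after 24 h compound exposure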
miR122 inh: inhibitors of miR-122 in Huh7 cells. 340,000 tested, 0.3% active. AID 602342. activation (reporter increase), % at 12.5 µM. Huh7 miR-122 Renilla luciferase sensor, 48 h; neutral wells = 0, positive control = 100;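 active means mean replicate activation score at least 90 and every replicate individually at or above 90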;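 further: higher luciferase means less miR-122 activity so hits act as miR-122 inhibitors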
INS-1E GSIS act: GLuc luminescence reporter in INS-1E cells, primary screen for activators of glucose-dependent secretion of insulin | INS-1E GLuc reporter insulin secretion, 2-3 h | activation, % at 16.6 µM | 370,000 tested, 0.61% active | AID 743287;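 active means lowest replicate activation of at least 40%, so every replicate reaches that level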;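 further: 0% = median of neutral control wells and 100% = median of IBMX positive control wells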
HIV Env fusion: HIV envelope-mediated fusion inhibition; HeLa-JRFL Env/CEM21 cell fusion, luciferase; inhibition, % at 12.3 µM; AID 651610; 360,000 tested, 1.1% active;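 active means mean replicate inhibition score of at least 50 and every replicate individually at or above 50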;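 further: 0% = plate neutral controls and 100% = maraviroc near 300 nM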
Active calls of the source: *; ? = inconclusive; nt = not tested or not shown; [ ] = dose if it differs, or a comment. Hits are enriched below; roughly 3.1% of the tested compounds scored in any of these assays.

SMILES	rRNA inh HTS	Cneo AK release	CFTR F508del cor	miR122 inh	INS-1E GSIS act	HIV Env fusion
CCOC(=O)Nc1cc2c(c(N)n1)N=C(c1ccccc1)CN2	19.3	nt	12.1*	?	13.1	-8.2
COc1ccccc1NS(=O)(=O)c1cc(NC(=O)CCNC(C)=O)ccc1C	13.6	2.1	1.5	4.9	9.5	-9.4
C[C@@H]1CN([C@@H](C)CO)C(=O)c2cccc(NC(=O)c3ccncc3)c2O[C@H]1CN(C)CC1CCCCC1	-7.0	4.3	-1.1	18.1[16.7 µM]	-10.7	99.4*[16.7 µM]
Cc1ccc(C)c(S(=O)(=O)Nc2ccccc2C(=O)Nc2ccc(S(=O)(=O)Nc3ncccn3)cc2)c1	-31.2*	1.2	nt	17.7	-9.9	-7.5
Cc1[nH]c2ccccc2c1/C=N/Nc1ccccn1	-2.9	nt	4.5	nt	1.8	-28.1
Cc1cc2sc3ccc(C#CC4(O)CCCCC4)cc3c(=O)c2cc1C	-1.3	-2.7	-3.2	-3.7	nt	65.3*
CCCNC(=O)[C@H]1[C@H](CO)[C@H]2Cn3c(ccc(-c4cccc(F)c4)c3=O)[C@H]2N1C(=O)CC	-0.8	-3.6	0.2	-4.6[16.7 µM]	-4.8	nt
CC=Cc1ccc2n(c1=O)C[C@H]1[C@H](CO)[C@@H](C(=O)NCC)N(C(=O)c3cccnc3)[C@@H]21 (mixture of isomers)	3.0	-0.7	-0.6	-7.8[16.7 µM]	2.6	nt
CC(C)NC(=O)N(C)C[C@@H]1OCCCC[C@@H](C)Oc2ccc(NS(=O)(=O)c3ccc(F)cc3)cc2C(=O)N([C@@H](C)CO)C[C@@H]1C	3.5	-1.1	-0.2	-7.1[16.7 µM]	12.9	-24.9[16.7 µM]
O=C(CNC(=O)c1cccs1)Nc1cccc(S(=O)(=O)N2CCOCC2)c1	4.2	-2.0	-1.0	1.5	-2.2	61.0*
O=[N+]([O-])c1ccc(C(O)CN2CCN(C/C=C/c3ccccc3)CC2)cc1 (centres undefined)	2.0	7.1	0.6	nt	51.0*	4.7
Cc1ccc(OCC(=O)Nc2ccc3c(c2)ncn3C)cc1	0.2	0.1	22.0*	0.1	-3.6	nt
C#Cc1cccc(-n2nnc(C(=O)OC)c2-c2ccccc2)c1	-10.0	-0.5	0.8	nt	40.3*	3.2
CN1C(=O)/C(=C/c2ccc3c(c2)OCO3)N=C1c1ccccc1	nt	nt	nt	nt	40.0*	-26.8
O=C(Nc1ccccc1F)N1C[C@@H]2[C@H](c3ccccc31)[C@@H](CO)N2C(=O)C1CCCC1	3.1	-3.8	0.3	130.0*[16.7 µM]	-2.2	nt
CC1CC(=O)NN=C1c1cccs1 (centres undefined)	5.2	3.1	-0.5	-4.1	-2.0	-1.2
CC1(C(=O)NS(=O)(=O)c2cccc(F)c2)CCN1C(=O)C1(c2ccc(Cl)cc2)CCC1 (centres undefined)	-16.4*	-1.3	-2.9	3.9	22.8	-4.0
Clc1ccc(OC2CCN(Cc3nc(CC4CC4)no3)CC2)cc1	-28.6	3.0	2.7	4.1	-33.8	23.1
CCN(CC(=O)Nc1ccccc1OC)CC(=O)Nc1ccccc1C(F)(F)F	6.2	nt	0.3	nt	9.1	4.0
CCCCCCCn1c(NC(=O)CC)nc2ccccc21	-55.9	-0.2	3.9	9.2	91.5	72.2*
CCC(=O)N(C)C[C@H]1Oc2cc(C3=CCCC3)ccc2S(=O)(=O)N([C@@H](C)CO)C[C@@H]1C	1.2	1.7	0.5	4.1[16.7 µM]	16.2	5.9[16.7 µM]
CC(C)(C)c1ccc(S(=O)(=O)NCc2ccccn2)cc1	1.7	-1.3	0.3	10.6	13.2	-10.6
O=C(C[C@@H]1C=C[C@H](NC(=O)c2cccnc2)[C@@H](CO)O1)NCCN1CCCCC1	3.5	nt	-1.3	nt	7.1	nt
CC(C)C(=O)Nc1ccc2c(c1)C(=O)N(C)[C@@H]1CC[C@@H](CC(=O)NCc3cccc(F)c3)O[C@@H]1CO2	0.1	-3.6	-2.0	-30.0[16.7 µM]	-0.7	1.3[16.7 µM]
